Reference: ChEMBL document CHEMBL2417466, “An extended pyrrolobenzodiazepine-polyamide conjugate with selectivity for a DNA sequence containing the ICB2 transcription factor binding site” (2013)
Active and inactive are the calls of the source. The calls are words filed in the database; no cut-off is given here.

What was measured:
DNA [1] = experiment: Binding affinity to calf thymus DNA at 5 uM after 4 hrs by UV-visible spectrophotometric analysis; assay type: nucleic-acid assay; settings: Bos taurus
How it was run: (§1)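 Calf thymus DNA at 50 μM bp with ligand fixed at 5 μM. Buffer was 10 mM sodium phosphate, 1 mM EDTA, pH 7.00, with ≤0.3% DMSO. Incubated at 37 °C, then melted at 1 °C/min from 50–99 °C while monitoring absorbance at 260 nm. Buffer baseline subtracted and DMSO-corrected. ΔTm = Tm(DNA+ligand) − Tm(DNA), run in triplicate.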

[2] = Cytotoxicity against human NCI60 cells; assay type: functional; settings: for CC50: read-out: LC50 (the source's name)
How it was run: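 Screened in the NCI 60 human tumour cell-line panel. Values are GI50 (50% growth inhibition), TGI (total growth inhibition) and LC50 (50% lethality) concentrations, each reported as the mean across the 60-cell-line panel.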

[3] = Cytotoxicity against human NCI60 cells assessed as concentration required for total growth inhibition; assay type: functional
How it was run: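 NCI 60 human tumor cell line screen. TGI is the concentration causing total growth inhibition, given as the mean across the 60-cell-line panel.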

DNA [4] = experiment: Binding affinity to calf thymus DNA at 5 uM after 18 hrs by UV-visible spectrophotometric analysis; assay type: nucleic-acid assay; settings: Bos taurus; how it was run: as §1
NIH3T3 = experiment: Binding affinity to topo 2-alpha ICB2 (5'-CTACGATTGGTTCTT-3') in mouse NIH/3T3 cells nuclear extract assessed as inhibition of NF-Y transcription factor binding at 5 uM preincubated for 1.5 hrs by electrophoretic mobility shift assay; assay type: cell-free
How it was run: (§2)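 Nuclear extract from NIH3T3 cells grown in DMEM with 10% newborn calf serum. 5 μg extract held at 4 °C for 30 min in K-Hepes pH 7.9 buffer with poly(dI-dC). About 0.1 ng of 32P end-labeled double-stranded ICB1 or ICB2 oligonucleotide then added for 2 h at room temperature. Run on 4% native polyacrylamide gel at 4 °C with autoradiography. Cold and mutated oligonucleotides served as controls.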

Homo sapiens [5] = species on record: Homo sapiens; experiment: Binding affinity to 170 bp human DNA topoisomerase 2-alpha promoter ICB2 site at 1 uM after 17 hrs by DNase 1 footprinting assay
How it was run: (§3)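 170 bp Topo IIα promoter fragment (ICB1 and ICB2) PCR-amplified from human genomic DNA, IR700 end-labeled, used at 4 nM final. Incubated in the dark for 17 h at room temperature. DNase I digestion for 8 min, stopped with EDTA. Denaturing sequencing gel with IR dye detection and G+A markers.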

Homo sapiens [6] = species on record: Homo sapiens; experiment: Binding affinity to 170 bp human DNA topoisomerase 2-alpha promoter ICB1 site at 1 uM after 17 hrs by DNase 1 footprinting assay; how it was run: as §3
NIH/3T3 [7] = experiment: Binding affinity to topo 2-alpha ICB1 (5'-CAGGGATTGGCTGGT-3') in mouse NIH/3T3 cells nuclear extract assessed as inhibition of NF-Y transcription factor binding at 5 uM preincubated for 1.5 hrs and by electrophoretic mobility shift assay; assay type: cell-free; how it was run: as §2
NIH/3T3 [8] = experiment: Binding affinity to Topo 2-alpha ICB1 (5'-CAGGGATTGGCTGGT-3') in mouse NIH/3T3 cells nuclear extract assessed as inhibition of NF-Y transcription factor binding at 50 uM preincubated for 1.5 hrs by electrophoretic mobility shift assay; assay type: cell-free; how it was run: as §2
Homo sapiens [9] = species on record: Homo sapiens; experiment: Binding affinity to 170 bp human DNA topoisomerase 2-alpha promoter ICB1 site at 5 uM after 17 hrs by DNase 1 footprinting assay; how it was run: as §3

With COC(=O)c1cc(NC(=O)c2nc(NC(=O)c3nc(NC(=O)CCCOc4cc5c(cc4OC)C(=O)N4CCC[C@H]4C=N5)cn3C)cn2C)cn1C the ΔTm (DNA [1]) was 15 °C, the GI50 [2] was 3.8 nM and the CC50 [2] was 6800 nM. For the same molecule, the TGI [3] was 37 nM and the ΔTm (DNA [4]) was 15.4 °C.
Molecule CCOC(=O)c1csc(NC(=O)c2csc(NC(=O)c3csc(NC(=O)CCCOc4cc5c(cc4OC)C(=O)N4CCC[C@H]4C=N5)n3)n2)n1 has a ΔTm (DNA [1]) of 10.7 °C, a GI50 [2] of 282 nM and a CC50 [2] of 15800 nM. It also gave a TGI [3] of 2040 nM and a ΔTm (DNA [4]) of 10.9 °C.
For CCOC(=O)c1nc(NC(=O)c2cc(NC(=O)c3cc(NC(=O)CCCOc4cc5c(cc4OC)C(=O)N4CCC[C@H]4C=N5)cn3C)cn2C)cn1C, the ΔTm (DNA [1]) was 17.6 °C, the GI50 [2] was 3.8 nM and the CC50 [2] was 6800 nM. It also gave a TGI [3] of 37 nM and a ΔTm (DNA [4]) of 18.7 °C.
With CCOC(=O)c1csc(NC(=O)c2cc(NC(=O)c3csc(NC(=O)CCCOc4cc5c(cc4OC)C(=O)N4CCC[C@H]4C=N5)n3)cn2C)n1 the ΔTm (DNA [1]) was 7.1 °C and the ΔTm (DNA [4]) was 7.8 °C.
Molecule CCOC(=O)c1csc(NC(=O)c2cc(NC(=O)c3cc(NC(=O)CCCOc4cc5c(cc4OC)C(=O)N4CCC[C@H]4C=N5)cn3C)cn2C)n1 has a ΔTm (DNA [1]) of 17.7 °C, a GI50 [2] of 2.9 nM and a CC50 [2] of 8900 nM. The TGI [3] was 28 nM and the ΔTm (DNA [4]) was 18.6 °C.
In the case of CCOC(=O)c1csc(NC(=O)c2csc(NC(=O)c3cc(NC(=O)CCCOc4cc5c(cc4OC)C(=O)N4CCC[C@H]4C=N5)cn3C)n2)n1, the ΔTm (DNA [1]) is reported as 8.1 °C and the ΔTm (DNA [4]) is reported as 8.4 °C.
CCOC(=O)c1nc(NC(=O)c2nc(NC(=O)c3nc(NC(=O)CCCOc4cc5c(cc4OC)C(=O)N4CCC[C@H]4C=N5)cn3C)cn2C)cn1C showed a ΔTm (DNA [1]) of 11.7 °C, a GI50 [2] of 87.1 nM and a CC50 [2] of 15400 nM. For the same molecule, the TGI [3] was 1290 nM and the ΔTm (DNA [4]) was 12 °C.
Molecule COC(=O)c1cc(NC(=O)c2nc(NC(=O)c3cc(NC(=O)CCCOc4cc5c(cc4OC)C(=O)N4CCC[C@H]4C=N5)cn3C)cn2C)cn1C has a ΔTm (DNA [1]) of 16 °C, a GI50 [2] of 3 nM and a CC50 [2] of 6600 nM. It also gave a TGI [3] of 20 nM and a ΔTm (DNA [4]) of 16.9 °C.
For COC(=O)c1cc(NC(=O)c2cc(NC(=O)CCCOc3cc4c(cc3OC)C(=O)N3CCC[C@H]3C=N4)cn2C)cn1C, the inhibition (NIH3T3) was “Active”, the Activity (Homo sapiens [5]) was “Active” and the Activity (Homo sapiens [6]) was “Active”. The inhibition (NIH/3T3 [7]) was “Active”.
In the case of COC(=O)c1cc(NC(=O)c2cc(NC(=O)c3nc(NC(=O)CCCOc4cc5c(cc4OC)C(=O)N4CCC[C@H]4C=N5)cn3C)cn2C)cn1C, the inhibition (NIH3T3) is reported as “Active”, the ΔTm (DNA [1]) is reported as 19.8 °C and the GI50 [2] is reported as 1.3 nM. The CC50 [2] was 2300 nM, the inhibition (NIH/3T3 [8]) was “Active” and the Activity (Homo sapiens [5]) was “Active”. The Activity (Homo sapiens [9]) was “Active”, the TGI [3] was 24 nM and the ΔTm (DNA [4]) was 21.1 °C.
For CCOC(=O)c1nc(NC(=O)c2cc(NC(=O)c3nc(NC(=O)CCCOc4cc5c(cc4OC)C(=O)N4CCC[C@H]4C=N5)cn3C)cn2C)cn1C, the ΔTm (DNA [1]) was 15.7 °C, the GI50 [2] was 4.2 nM and the CC50 [2] was 12300 nM. The TGI [3] was 141 nM and the ΔTm (DNA [4]) was 16.2 °C.
COC(=O)c1cc(NC(=O)c2cc(NC(=O)c3csc(NC(=O)CCCOc4cc5c(cc4OC)C(=O)N4CCC[C@H]4C=N5)n3)cn2C)cn1C showed a ΔTm (DNA [1]) of 17.4 °C, a GI50 [2] of 1.4 nM and a CC50 [2] of 4400 nM. For the same molecule, the TGI [3] was 30 nM and the ΔTm (DNA [4]) was 18.2 °C.
With CCOC(=O)c1nc(NC(=O)c2nc(NC(=O)c3cc(NC(=O)CCCOc4cc5c(cc4OC)C(=O)N4CCC[C@H]4C=N5)cn3C)cn2C)cn1C the ΔTm (DNA [1]) was 14.8 °C, the GI50 [2] was 13.5 nM and the CC50 [2] was 9500 nM. For the same molecule, the TGI [3] was 27 nM and the ΔTm (DNA [4]) was 15.2 °C.
For COC(=O)c1cc(NC(=O)c2csc(NC(=O)c3cc(NC(=O)CCCOc4cc5c(cc4OC)C(=O)N4CCC[C@H]4C=N5)cn3C)n2)cn1C, the ΔTm (DNA [1]) was 19.9 °C, the GI50 [2] was 2.8 nM and the CC50 [2] was 9100 nM. It also gave a TGI [3] of 50 nM and a ΔTm (DNA [4]) of 20.7 °C.
In the case of COC(=O)c1cc(NC(=O)c2cc(NC(=O)c3cc(NC(=O)CCCOc4cc5c(cc4OC)C(=O)N4CCC[C@H]4C=N5)cn3C)cn2C)cn1C, the ΔTm (DNA [1]) is reported as 18.7 °C, the GI50 [2] is reported as 15 nM and the CC50 [2] is reported as 1100 nM. The TGI [3] was 32 nM and the ΔTm (DNA [4]) was 20.2 °C.
